Columns and labels:
[1] = Cytotoxicity against human T29 cells assessed as survival at 10 uM after 48 hrs by MTT assay relative to control; type: cell-based; details: read-out: Survival
In short: (§1)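 Survival ratio (%) determined from the surviving fraction after treatment. Reported as mean of three independent experiments.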

[2] = Cytotoxicity against HOSEC assessed as survival at 10 uM after 48 hrs by MTT assay relative to control; details: human, HOSEC cells; read-out: Survival; in short: as §1
[3] = Cytotoxicity against HUVEC assessed as survival at 10 uM after 48 hrs by MTT assay relative to control; type: cell-based; details: human, HUVEC cells; read-out: Survival; in short: as §1
A2780/Taxol = experiment: Reversal ratio of IC50 for paclitaxel-induced cytotoxicity against human A2780/TAX cells in absence of compound to IC50 paclitaxel-induced cytotoxicity against human A2780/TAX cells in presence of compound; type: functional
[4] = Cytotoxicity against human A2780/TAX cells assessed as survival at 10 uM after 48 hrs by MTT assay relative to control; type: cell-based, A2780/Taxol; details: read-out: Survival; in short: as §1
[5] = Cytotoxicity against human A2780/CDDP cells assessed as survival at 10 uM after 48 hrs by MTT assay relative to control; type: cell-based; details: read-out: Survival; in short: as §1
[6] = Cytotoxicity against human KBV cells assessed as survival at 10 uM after 48 hrs by MTT assay relative to control; type: cell-based; details: read-out: Survival; in short: as §1
[7] = Reversal ratio of IC50 for vincristine-induced cytotoxicity against human KBV cells in absence of compound to IC50 for vincristine-induced cytotoxicity against human KBV cells in presence of compound; type: functional
[8] = Reversal ratio of IC50 for cisplatin-induced cytotoxicity against human A2780/CDDP cells in absence of compound to IC50 for cisplatin-induced cytotoxicity against human A2780/CDDP cells in presence of compound; type: functional
[9] = Resistance ratio of IC50 for human KBV cells to IC50 for human KB cells; type: functional
KB = experiment: Cytotoxicity against human KB cells after 48 hrs by MTT assay; type: functional, cell-based

SMILES | viability at 48 h, 10 µM [1] [%] | viability at 48 h, 10 µM [2] [%] | viability at 48 h, 10 µM [3] [%] | Ratio IC50 (A2780/Taxol) | viability at 48 h, 10 µM [4] [%] | viability at 48 h, 10 µM [5] [%] | viability at 48 h, 10 µM [6] [%] | Ratio IC50 [7] | Ratio IC50 [8] | Ratio IC50 [9] | IC50 (KB) [nM]
CCOc1ccc2c(C)cc(=O)oc2c1COC(=O)c1ccc(Cl)c([N+](=O)[O-])c1 | 72.6 | 50.1 | 81 | 31 | 78.7 |  |  |  |  |  | 
COc1cc(OC)c(C(=O)OCc2c(OC(C)C)ccc3c(C)cc(=O)oc23)cc1OC | 90.9 | 86.3 | 72.7 | 161 | 106 |  |  |  |  |  | 
Cc1ccc(C(=O)OCc2c(OC(C)C)ccc3c(C)cc(=O)oc23)cc1 | 91.2 | 79.8 | 75.6 | 95 | 95.2 |  |  |  |  |  | 
CCOc1ccc2c(C)cc(=O)oc2c1COC(=O)c1ccc(C(C)(C)C)cc1 | 87.1 | 79.8 | 76 | 158 | 95.1 |  |  |  |  |  | 
CCOc1ccc2c(C)cc(=O)oc2c1COC(=O)c1cc(OC)c(OC)c(OC)c1 | 103 | 86.7 | 99.7 | 51 | 97.6 |  |  |  |  |  | 
CCOc1ccc2c(C)cc(=O)oc2c1COC(=O)c1ccc(F)cc1 | 88.6 | 78.3 | 87.2 | 61 | 93.4 |  |  |  |  |  | 
CCOc1ccc2c(C)cc(=O)oc2c1COC(=O)/C=C/c1ccccc1 | 98.7 | 92.2 | 84.7 | 97 | 98.9 |  |  |  |  |  | 
Cc1cc(=O)oc2c(COC(=O)c3ccc(C(C)(C)C)cc3)c(OC(C)C)ccc12 | 96 | 90.6 | 83.7 | 72 | 104 |  |  |  |  |  | 
CCOc1ccc2c(C)cc(=O)oc2c1COC(=O)c1ccc(OC)c(OC)c1 | 86.1 | 72 | 83.4 | 101 | 83.1 |  |  |  |  |  | 
Cc1cc(=O)oc2c(COC(=O)c3cccc(N(C)C)c3)c(OC(C)C)ccc12 | 90.8 | 76 | 84.8 | 86 | 102 |  |  |  |  |  | 
CCCc1ccc(C(=O)OCc2c(OCC)ccc3c(C)cc(=O)oc23)cc1 | 97.2 | 76 | 78.4 | 54 | 84 |  |  |  |  |  | 
CCOc1ccc2c(C)cc(=O)oc2c1COC(=O)c1ccc(C)cc1 | 86.1 | 64.7 | 77.1 | 26 | 95.8 |  |  |  |  |  | 
CCOc1ccc2c(C)cc(=O)oc2c1COC(=O)c1cccc(OC)c1 | 83.4 | 68.4 | 79.8 | 56 | 76.5 |  |  |  |  |  | 
Cc1cc(=O)oc2c(COC(=O)/C=C/c3ccccc3)c(OC(C)C)ccc12 | 104 | 105 | 95.9 | 32 | 103 |  |  |  |  |  | 
COc1ccc(/C=C/C(=O)OCc2c(OC(C)C)ccc3c(C)cc(=O)oc23)cc1 | 90.4 | 93.6 | 98.9 | 496 | 98.1 | 131 | 108 | 1257 | 0.78 |  | 
CCOc1ccc2c(C)cc(=O)oc2c1COC(=O)CCc1ccc(OC)cc1 | 91.3 | 73.5 | 85 | 6 | 101 |  |  |  |  |  | 
Cc1cc(=O)oc2c(COC(=O)c3ccc(F)cc3)c(OC(C)C)ccc12 | 85.3 | 70.5 | 79.7 | 93 | 102 |  |  |  |  |  | 
CCOc1ccc2c(C)cc(=O)oc2c1COC(=O)c1c(F)cccc1F | 94.6 | 78.2 | 86.3 | 72 | 101 |  |  |  |  |  | 
CCOc1ccc2c(C)cc(=O)oc2c1COC(=O)/C=C/c1ccc(Cl)cc1 | 106 | 90.7 | 101 | 14 | 102 |  |  |  |  |  | 
COc1ccc(C(=O)OCc2c(OC(C)C)ccc3c(C)cc(=O)oc23)cc1OC | 101 | 107 | 84.2 | 197 | 102 |  |  |  |  |  | 
CCCc1ccc(C(=O)OCc2c(OC(C)C)ccc3c(C)cc(=O)oc23)cc1 | 92.7 | 87.5 | 82.2 | 45 | 101 |  |  |  |  |  | 
CCOc1ccc2c(C)cc(=O)oc2c1COC(=O)c1cccc(N(C)C)c1 | 106 | 97.2 | 96.3 | 224 | 97 | 117 | 104 | 314 | 0.83 |  | 
Cc1cc(=O)oc2c(CO)c(OC(C)C)ccc12 | 88.6 | 80.2 | 84.7 |  | 94.6 |  |  |  |  |  | 
CCOc1ccc2c(C)cc(=O)oc2c1COC(=O)c1cc(OC)c(OC)cc1OC | 89.5 | 78.2 | 88.8 | 47 | 84.1 |  |  |  |  |  | 
COc1cc(C(=O)OCc2c(OC(C)C)ccc3c(C)cc(=O)oc23)cc(OC)c1OC | 81.5 | 61.7 | 73.1 | 354 | 94.6 | 65.5 | 96.1 | 134 | 0.86 |  | 
CCOc1ccc2c(C)cc(=O)oc2c1COC(=O)/C=C/c1ccc(OC)cc1 | 98.9 | 84.9 | 93.8 | 735 | 83.6 | 123 | 105 | 793 | 0.76 |  | 
CC[C@]1(O)C[C@H]2CN(CCc3c([nH]c4ccccc34)[C@@](C(=O)OC)(c3cc4c(cc3OC)N(C=O)[C@H]3[C@@](O)(C(=O)OC)[C@H](OC(C)=O)[C@]5(CC)C=CCN6CC[C@]43[C@@H]65)C2)C1 [VINCRISTINE] |  |  |  |  |  |  |  |  |  | 3173 | 0.21
